Here are results for 1 molecule from ChEMBL document CHEMBL3232837, “Synthesis and evaluation of new Hsp90 inhibitors based on a 1,4,5-trisubstituted 1,2,3-triazole scaffold” (J Med Chem, 2014).

For orientation: IC50 means the concentration needed to halve the response being measured. One may read the fraction remaining as the share of the starting amount still present when the sample was taken.

Calls of active or inactive are those of the source. The calls are words filed in the database; no cut-off is given here. A value given as a limit tells only on which side of the number the result lay.

Data set [1] concerns the target Heat shock protein HSP 90-alpha (Homo sapiens, UniProt P07900). Briefly: Displacement of GM-FITC from full-length recombinant human Hsp90-alpha after 4 hrs by fluorescence polarization assay. On the technique in general: In fluorescence polarisation assays a small probe gives low polarisation when free and higher when bound to something large.
Data set [2] relates to NCI-H460. Briefly: Cytotoxicity against human NCI-H460 cells assessed as growth inhibition after 72 hrs by SRB assay. The format is functional, cell-based. Particulars: NCI-H460, 72 h. A digest of the protocol:
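NCI-H460 cells grown in RPMI-1640 with 10% heat-inactivated FBS, seeded at about 10% confluence and allowed 24 h recovery. Exposed to graded drug concentrations or solvent for 72 h. Surviving fraction measured by sulforhodamine B. IC50 is the concentration giving a 50% drop in cell number vs vehicle, from dose-response curve fitting; mean of n=4 with SD.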
On the technique in general: The SRB assay estimates cell density from bound dye.

Data set [3] deals with Heat shock protein HSP 90-beta (Homo sapiens) (UniProt P08238). The data set is described as follows: Inhibition of HSP90 in human A431 cells overexpressing EGFR assessed as downregulation of EGFR protein expression after 24 hrs by Western blot analysis. The class given is cell-based. Particulars: A-431. A digest of the protocol:
(§1)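 A431 cells treated 24 h after seeding for 24 h over a concentration range; 17-DMAG 0.2 µM as reference. Cells lysed in RIPA buffer with protease and phosphatase inhibitors, protein measured by Bradford. Equal protein run on SDS-PAGE and blotted to nitrocellulose, then probed for EGFR, Cdk4, Akt, Hsp70 and actin. ECL detection; densitometry normalized to β-actin. Run at least twice.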

The target is the same in data set [4]. The data set is described as follows: Inhibition of HSP90 in human A431 cells overexpressing EGFR assessed as downregulation of CDK4 protein expression after 24 hrs by Western blot analysis. The class given is cell-based. Particulars: A-431. The procedure, abridged:
as §1
In general terms: In western blotting, separated proteins are transferred to a membrane and probed.

For data set [5] the target is unchanged. The data set is described as follows: Inhibition of HSP90 in human A431 cells overexpressing EGFR assessed as downregulation of AKT protein expression after 24 hrs by Western blot analysis. The format is cell-based. Particulars: A-431. The procedure, abridged: as §1
For data set [6] the target is unchanged. Briefly: Inhibition of HSP90 in human A431 cells overexpressing EGFR assessed as induction of HSP70 protein expression after 24 hrs by Western blot analysis. The conditions noted are these: A-431. The format is cell-based. A digest of the protocol: as §1
The subject of data set [7] is NCI-H460. Briefly: Cell cycle arrest in human NCI-H460 cells assessed as accumulation at G2/M phase at 2 times IC50 after 24 to 72 hrs by propidium iodide staining-based FACS flow cytometric analysis. The class given is functional.
The subject of data set [8] is NCI-H460. The data set is described as follows: Induction of apoptosis in human NCI-H460 cells assessed as cell with hypodiploid DNA content at 2 times IC50 after 24 to 72 hrs by propidium iodide staining-based FACS flow cytometric analysis. The class given is functional.
A further data set deals with A-431. The data set is described as follows: Antitumor activity against human A431 cells overexpressing EGFR xenografted in CD-1 nude mouse assessed as tumor growth inhibition at 5 mg/kg, ip administered as q2d/week for 2 weeks starting 3 days after tumor injection measured on day 5 post last dose relative to vehicle-treated control. The class given is functional. Particulars: A-431, ip, route intraperitoneal, read-out: TGI. The procedure, abridged: (§2)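 Female athymic nude mice, 5-6 weeks old, inoculated s.c. in right flank with 5 × 10^6 exponentially growing tumor cells. Intraperitoneal dosing in 10 mL/kg, starting 3 days post-implant. Tumor volume = d²·D/2 from calipered shortest and longest diameters, measured biweekly. TVI% = 100 − (mean TV treated/mean TV control × 100), scored 5 days after last dose. Mann-Whitney test vs vehicle group; 8 mice per group.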

Data set [9] in a line: Antitumor activity against human GTL16 cells overexpressing c-Met xenografted in CD-1 nude mouse assessed as tumor growth inhibition at 5 mg/kg, ip administered as q2d/week for 2 weeks starting 3 days after tumor injection measured on day 5 post last dose relative to vehicle-treated control. The class given is functional. The conditions noted are these: GTL 16, ip, route intraperitoneal, read-out: TGI. The procedure, abridged:
as §2

Data set [10] relates to Mus musculus. The data set is described as follows: Toxicity in CD-1 nude mouse xenografted with human A431 cells overexpressing EGFR assessed as body weight loss at 5 mg/kg, ip administered as q2d/week for 2 weeks starting 3 days after tumor injection measured on day 5 post last dose relative to vehicle-treated control. More on the design: dose 5 mg/kg, route intraperitoneal. The conditions noted are these: in vivo. The class given is organism-based, A-431. The procedure, abridged: (§3)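 Female athymic nude mice carrying s.c. xenografts, dosed i.p. (mg/10 mL/kg per administration) starting 3 days after tumor injection. BWL% = 100 − (mean BW day x/mean BW day 1 × 100), day 1 being the first treatment day. Maximum BWL% recorded. Lethal toxicity counted as deaths before the first control death.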

Data set [11] concerns Mus musculus. Briefly: Toxicity in CD-1 nude mouse xenografted with human GTL16 cells overexpressing c-Met assessed as body weight loss at 5 mg/kg, ip administered as q2d/week for 2 weeks starting 3 days after tumor injection measured on day 5 post last dose relative to vehicle-treated control. The format is organism-based. More on the design: dose 5 mg/kg, route intraperitoneal. Particulars: in vivo. A digest of the protocol: as §3

For data set [12], the system named is Mus musculus. Briefly: Toxicity in CD-1 nude mouse xenografted with human A431 cells overexpressing EGFR assessed as mortality at 5 mg/kg, ip administered as q2d/week for 2 weeks starting 3 days after tumor injection measured on day 5 post last dose relative to vehicle-treated control. The format is organism-based, A-431. More on the design: dose 5 mg/kg, route intraperitoneal. Particulars: in vivo. A digest of the protocol:
(§4)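 S.c. right-flank xenografts, 5 × 10^6 cells, in female athymic nude mice 5-6 weeks old. Intraperitoneal dosing in 10 mL/kg from day 3 post-implant. Lethal toxicity counted as deaths in treated mice occurring before the first control mouse died, reported as dead/treated (8 per group). Body weight loss was also tracked from the first treatment day.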

Data set [13] deals with Mus musculus. Briefly: Toxicity in CD-1 nude mouse xenografted with human GTL16 cells overexpressing c-Met assessed as mortality at 5 mg/kg, ip administered as q2d/week for 2 weeks starting 3 days after tumor injection measured on day 5 post last dose relative to vehicle-treated control. The format is organism-based. Particulars: in vivo. Also noted: dose 5 mg/kg, route intraperitoneal. The procedure, abridged: as §4

Data set [14] relates to Mus musculus. The data set is described as follows: In vivo inhibition of HSP90 in human A431 cells overexpressing EGFR xenografted in CD-1 nude mouse assessed as downregulation of EGFR protein expression at 5 mg/kg, ip administered as q2d/week for 2 weeks starting 3 days after tumor injection measured at 2 hrs post last dose by Western blot analysis. The class given is functional, organism-based. More on the design: dose 5 mg/kg. Particulars: A-431. The procedure, abridged: (§5)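 Nude-mouse s.c. xenografts given i.p. compound from day 3. Tumors excised 2 h (A431) or 6 h (GTL-16) after last dose and homogenized in tissue protein extraction reagent with 10 µg/ml protease inhibitor cocktail. Whole lysates analysed by Western blot with actin as loading control; two tumor samples per group shown.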

The subject of data set [15] is Mus musculus. Briefly: In vivo inhibition of HSP90 in human A431 cells overexpressing EGFR xenografted in CD-1 nude mouse assessed as downregulation of AKT protein expression at 5 mg/kg, ip administered as q2d/week for 2 weeks starting 3 days after tumor injection measured at 2 hrs post last dose by Western blot analysis. The format is functional, organism-based. Also noted: dose 5 mg/kg. Particulars: A-431. The procedure, abridged:
as §5

Data set [16] has as its system Mus musculus. The data set is described as follows: In vivo inhibition of HSP90 in human A431 cells overexpressing EGFR xenografted in CD-1 nude mouse assessed as downregulation of CDK4 protein expression at 5 mg/kg, ip administered as q2d/week for 2 weeks starting 3 days after tumor injection measured at 2 hrs post last dose by Western blot analysis. The conditions noted are these: A-431. More on the design: dose 5 mg/kg. The class given is functional, organism-based. A digest of the protocol: as §5

For data set [17], the system named is Mus musculus. The data set is described as follows: In vivo inhibition of HSP90 in human A431 cells overexpressing EGFR xenografted in CD-1 nude mouse assessed as induction of HSP70 protein expression at 5 mg/kg, ip administered as q2d/week for 2 weeks starting 3 days after tumor injection measured at 2 hrs post last dose by Western blot analysis. The class given is functional, organism-based. More on the design: dose 5 mg/kg. The conditions noted are these: A-431. The procedure, abridged: as §5

Data set [18] relates to Mus musculus. The data set is described as follows: In vivo inhibition of HSP90 in human GTL16 cells overexpressing c-Met xenografted in CD-1 nude mouse assessed as downregulation of c-Met protein expression at 5 mg/kg, ip administered as q2d/week for 2 weeks starting 3 days after tumor injection measured at 6 hrs post last dose by Western blot analysis. Also noted: dose 5 mg/kg. The class given is functional, organism-based. A digest of the protocol:
as §5

Data set [19] deals with Mus musculus. Briefly: In vivo inhibition of HSP90 in human GTL16 cells overexpressing c-Met xenografted in CD-1 nude mouse assessed as downregulation of AKT protein expression at 5 mg/kg, ip administered as q2d/week for 2 weeks starting 3 days after tumor injection measured at 6 hrs post last dose by Western blot analysis. The class given is functional, organism-based. More on the design: dose 5 mg/kg. A digest of the protocol:
as §5

For data set [20], the system named is Mus musculus. The data set is described as follows: In vivo inhibition of HSP90 in human GTL16 cells overexpressing c-Met xenografted in CD-1 nude mouse assessed as downregulation of CDK4 protein expression at 5 mg/kg, ip administered as q2d/week for 2 weeks starting 3 days after tumor injection measured at 6 hrs post last dose by Western blot analysis. The format is functional, organism-based. Also noted: dose 5 mg/kg. A digest of the protocol:
as §5

Data set [21] relates to Mus musculus. Briefly: In vivo inhibition of HSP90 in human GTL16 cells overexpressing c-Met xenografted in CD-1 nude mouse assessed as induction of HSP70 protein expression at 5 mg/kg, ip administered as q2d/week for 2 weeks starting 3 days after tumor injection measured at 6 hrs post last dose by Western blot analysis. More on the design: dose 5 mg/kg. The format is functional, organism-based. The procedure, abridged:
as §5

Data set [22] can be described thus: Metabolic stability in human plasma assessed as compound remaining at 5 uM measured at 120 mins by LC/MS analysis. The format is ADME, cell-free. The procedure, abridged: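 Compound added to human plasma at 5 µM final and incubated at 37 °C for up to 120 min. Samples quenched in two volumes of chilled acetonitrile and centrifuged at 4 °C. Remaining compound quantified by LC/MS.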

Sequence of Heat shock protein HSP 90-beta (Homo sapiens) (P08238 whole entry): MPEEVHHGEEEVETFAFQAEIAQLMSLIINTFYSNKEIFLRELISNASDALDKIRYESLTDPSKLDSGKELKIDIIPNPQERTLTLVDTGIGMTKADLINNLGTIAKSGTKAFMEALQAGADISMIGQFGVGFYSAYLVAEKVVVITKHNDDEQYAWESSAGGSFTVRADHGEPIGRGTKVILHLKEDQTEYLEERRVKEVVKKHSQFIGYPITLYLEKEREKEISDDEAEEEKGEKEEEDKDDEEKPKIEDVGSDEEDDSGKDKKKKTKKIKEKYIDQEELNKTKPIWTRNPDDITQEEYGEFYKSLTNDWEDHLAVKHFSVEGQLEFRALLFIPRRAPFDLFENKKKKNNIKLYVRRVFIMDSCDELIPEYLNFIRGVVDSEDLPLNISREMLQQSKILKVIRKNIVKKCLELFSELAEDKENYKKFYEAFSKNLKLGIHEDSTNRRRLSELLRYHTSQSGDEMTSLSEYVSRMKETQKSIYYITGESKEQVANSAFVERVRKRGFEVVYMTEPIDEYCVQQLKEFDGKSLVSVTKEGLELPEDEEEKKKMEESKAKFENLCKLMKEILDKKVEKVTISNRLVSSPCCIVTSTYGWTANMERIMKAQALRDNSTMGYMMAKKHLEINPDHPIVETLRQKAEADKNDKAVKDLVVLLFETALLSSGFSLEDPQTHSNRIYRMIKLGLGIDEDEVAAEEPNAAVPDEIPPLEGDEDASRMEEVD

As for `CCNC(=O)c1nnn(-c2cc(C(C)C)c(O)cc2O)c1-c1ccc(CN2CCOCC2)cc1`, the IC50 in data set [1] is below 5 nM; in the data set on NCI-H460 [2], 4 nM. Moreover, the inhibition result in [3], in [4], in data set [5] and in [6] was “Dose-dependent effect” each time. Also, the outcome in the data set on NCI-H460 [7] and in the data set with NCI-H460 [8] was Active. In addition, the inhibition in vivo at 5 mg/kg in the data set on A-431 was 49%; in [9], 42%. For the same molecule, the Imax in the data set with Mus musculus [10] was determined as 1%; with Mus musculus [11], 17%. Also, the Activity entry in the data set with Mus musculus [12] and in the data set with Mus musculus [13] was “Non-toxic” throughout. For the same molecule, the inhibition result in the data set on Mus musculus [14], in the data set on Mus musculus [15], in the data set with Mus musculus [16], with Mus musculus [17], with Mus musculus [18] and in the data set on Mus musculus [19] was “Active” in each case. For the same molecule, the inhibition entry in the data set on Mus musculus [20] and in the data set with Mus musculus [21] was “Active” in each case. Also, in [22], the fraction remaining at 2 h, 5 µM turned out to be 65%.
